From ChEMBL document CHEMBL1149087, “Anticancer and antimalarial efficacy and safety of artemisinin-derived trioxane dimers in rodents” (J Med Chem, 2004)
Structures can show the parent of a compound that is named as a salt.

Tests used:
C2G cell line = test: Inhibitory concentration to inhibit growth of C2G prostate cancer cell line by using MTT assay; type: functional, cell-based, Homo sapiens; details: Mus musculus
Outline: (§1)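 TRAMP mouse prostate cancer clonal lines, seeded at 2.5×10^4 (C1A), 2.0×10^4 (C2D, C2G) or 1.5×10^4 (C2H) cells/mL. Grown in DMEM high glucose with 10% FBS, insulin, pen-strep and 10^-8 M dihydrotestosterone at 37 °C, 5% CO2. After 24 h, switched to phenol-free medium with ethanol-dissolved compound. MTT read-out at 0, 24, 48 and 72 h: 4 h MTT, then SDS/HCl solubilisation overnight.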

TRAMP-C1A = test: Inhibitory concentration to inhibit growth of C1A prostate cancer cell line by using MTT assay; type: functional, cell-based; details: Mus musculus; outline: as §1
C2D cell line = test: Inhibitory concentration to inhibit growth of C2D prostate cancer cell line by using MTT assay; type: functional, cell-based, Homo sapiens; details: Mus musculus; outline: as §1
Mus musculus [1] = species: Mus musculus; test: Compound was tested for weight gain in mice; reduced; type: functional, organism-based
Mus musculus [2] = test: Compound was tested for number of animals that remain safe when administered intraperitoneally in mice (total no of deaths =125); 0/3; type: functional
Mus musculus [3] = test: Compound was tested for number of animals that remain safe when administered intraperitoneally in mice (total no of deaths =250); 1/3; type: functional
Mus musculus [4] = test: Compound was tested for number of animals that remain safe when administered intraperitoneally in mice (total no of deaths =500); 3/3; type: functional
Mus musculus [5] = test: Compound was tested for number of animals that remain safe when administered intraperitoneally in mice (total no of deaths =750); 2/3; type: functional
Plasmodium falciparum = test: In vitro antimalarial activity for Plasmodium falciparum NF54 infected mice (Mus musculus); type: functional, organism-based
Outline: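 In vitro antimalarial assay run in quadruplicate, with artemisinin as concurrent control (n = 3). EC50 taken from fitted dose-response curves.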

[6] = Therapeutic index expressed as maximum tolerated / ED50 intravenously was determined; details: iv; read-out: Therapeutic index
Outline: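 Therapeutic index calculated as maximum tolerated single ip dose in mice divided by iv ED50 (mg/kg/day × 4).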

TRAMP-C2H = test: Inhibitory concentration to inhibit growth of C2H prostate cancer cell line by using MTT assay; type: functional, cell-based; details: Mus musculus; outline: as §1
Mus musculus [7] = species: Mus musculus; test: Compound was tested for weight gain in mice; markedly reduced; type: functional, organism-based
Mus musculus [8] = test: Compound was tested for number of animals that remain safe when administered intraperitoneally in mice (dose 125 mg/kg); deaths 0/3
Mus musculus [9] = test: Compound was tested for number of animals that remain safe when administered intraperitoneally in mice (dose 250 mg/kg); deaths 1/3
Mus musculus [10] = test: Compound was tested for number of animals that remain safe when administered intraperitoneally in mice (dose 500 mg/kg); deaths 3/3
Mus musculus [11] = test: Compound was tested for number of animals that remain safe when administered intraperitoneally in mice (total no of deaths =250); 0/3; type: functional
Mus musculus [12] = test: Compound was tested for number of animals that remain safe when administered intraperitoneally in mice (total no of deaths =500); 1/3; type: functional
Mus musculus [13] = test: Compound was tested for number of animals that remain safe when administered intraperitoneally in mice (total no of deaths =750); 3/3; type: functional

Row | Compound | IC50 (C2G cell line) [nM] | IC50 (TRAMP-C1A) [nM] | IC50 (C2D cell line) [nM] | EC50 (Plasmodium falciparum) [nM] | selectivity ratio [6] | IC50 (TRAMP-C2H) [nM] | other results
1 | C[C@H]1[C@H](OC(=O)CCC(=O)OCC(COC(=O)CCC(=O)O[C@@H]2O[C@@H]3O[C@]4(C)CC[C@H]5[C@H](C)CC[C@@H]([C@H]2C)[C@@]35OO4)COC(=O)c2cc[n+]([O-])cc2)O[C@@H]2O[C@]3(C)CC[C@H]4[C@H](C)CC[C@@H]1[C@@]24OO3 (stereo not given in full) | 47.4 | 84.6 | 62.1 | 0.53 | 156 | 36.1 | Activity (Mus musculus [1]): Weight gain reduced; Therapeutic index (Mus musculus [2]): 0 mg/kg; Therapeutic index (Mus musculus [3]): 1 mg/kg; Therapeutic index (Mus musculus [4]): 3 mg/kg; Therapeutic index (Mus musculus [5]): 2 mg/kg
2 | C[C@@H]1CC[C@H]2[C@@H](C)C(=O)O[C@@H]3O[C@@]4(C)CC[C@@H]1[C@]32OO4 [ARTEMISININ] |  |  |  | 8.8 |  |  | 
3 | C[C@H]1[C@H](OC(=O)CCC(=O)[O-])O[C@@H]2O[C@@]3(C)CC[C@H]4[C@H](C)CC[C@@H]1[C@@]24OO3.[Na+] [SODIUM ARESUNATE] |  |  |  | 1.5 | 23 |  | Activity (Mus musculus [7]): Weight gain markedly reduced; Deaths (Mus musculus [8]): 0 deaths; Deaths (Mus musculus [9]): 1 deaths; Deaths (Mus musculus [10]): 3 deaths
4 | C[C@H]1[C@H](OC(=O)CCC(=O)OCC(COC(=O)CCC(=O)O[C@@H]2O[C@@H]3O[C@]4(C)CC[C@H]5[C@H](C)CC[C@@H]([C@H]2C)[C@@]35OO4)C(=O)O)O[C@@H]2O[C@]3(C)CC[C@H]4[C@H](C)CC[C@@H]1[C@@]24OO3 (stereo not given in full) | 134 | 159 | 231 | 2.4 | 167 | 116 | Therapeutic index (Mus musculus [2]): 0 mg/kg; Therapeutic index (Mus musculus [11]): 0 mg/kg; Therapeutic index (Mus musculus [12]): 1 mg/kg; Therapeutic index (Mus musculus [13]): 3 mg/kg
5 | COc1cccc2c1C(=O)c1c(O)c3c(c(O)c1C2=O)C[C@@](O)(C(=O)CO)C[C@@H]3O[C@H]1C[C@H](N)[C@H](O)[C@H](C)O1 [DOXORUBICIN] | 28.7 | 75.9 | 46.5 |  |  | 30.3 | 
6 | Nc1ccn([C@@H]2O[C@H](CO)[C@@H](O)C2(F)F)c(=O)n1 [GEMCITABINE HYDROCHLORIDE] | 3.7 | 9 | 11.9 |  |  | 4.7 | 
7 | C[C@H]1[C@H](OC(=O)CCC(=O)OCC(CO)COC(=O)CCC(=O)O[C@@H]2O[C@@H]3O[C@]4(C)CC[C@H]5[C@H](C)CC[C@@H]([C@H]2C)[C@@]35OO4)O[C@@H]2OC3(C)CC[C@H]4[C@H](C)CC[C@@H]1[C@@]24OO3 (single isomer, unassigned) | 15.4 | 23.3 | 18.5 |  |  | 9.2 | 
